Assay results taken from ChEMBL document CHEMBL1126688, “Interphenylene 7-oxabicyclo[2.2.1]heptane oxazoles. Highly potent, selective, and long-acting thromboxane A2 receptor antagonists” (J Med Chem, 1993).

What was measured:
[1] = Partition coefficient (logP); assay type: physicochemical; conditions: octanol/water
Outline: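 log P came from reversed-phase TLC Rm values on C18 plates. Eluent was acetone in 0.5 M aqueous KBr, buffered with 0.25 N triethylammonium phosphate to pH 7.3. Values were converted with a calibration curve built from shake-flask partition coefficients (pH 7.0) of seven oxabicycloheptane compounds spanning a range of lipophilicities.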

Homo sapiens [2] = organism: Homo sapiens; assay: Inhibitory activity against platelet aggregation, induced by U-46619 in human platelet rich plasma; assay type: functional
Outline: (§1)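 Human platelet-rich plasma. Aggregation was induced by exogenous arachidonic acid or by the TxA2 mimetic U-46,619, each at a single fixed agonist level. I50 was taken as the antagonist concentration giving 50% inhibition of aggregation.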

Homo sapiens [3] = organism: Homo sapiens; assay: Inhibitory activity against platelet aggregation, induced by arachidonic acid in human platelet rich plasma; assay type: functional; outline: as §1
Thromboxane A2 receptor = molecular target: T1, Thromboxane A2 receptor (Homo sapiens, UniProt P21731); assay: Inhibitory binding activity against TXA2 receptor in human platelet membrane, using [3H]-SQ 29548 as the radioligand
T1 sequence (P21731 whole entry): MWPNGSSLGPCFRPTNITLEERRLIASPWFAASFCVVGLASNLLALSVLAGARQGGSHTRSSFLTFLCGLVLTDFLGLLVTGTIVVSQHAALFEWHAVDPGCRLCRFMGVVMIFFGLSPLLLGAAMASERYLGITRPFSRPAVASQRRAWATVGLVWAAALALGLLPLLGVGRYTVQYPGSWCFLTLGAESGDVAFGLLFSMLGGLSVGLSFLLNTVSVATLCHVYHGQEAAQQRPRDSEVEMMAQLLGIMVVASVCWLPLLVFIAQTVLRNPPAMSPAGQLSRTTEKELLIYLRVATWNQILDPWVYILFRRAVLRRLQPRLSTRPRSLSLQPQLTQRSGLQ
Outline: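 Competition binding of [3H]-SQ 29,548 to TxA2 receptors in human platelet membranes, measured as inhibition of specific binding. Kd (inhibition constant) was calculated from each compound's I50 value. A slope factor is also reported.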

Mus musculus [4] = assay: In vivo duration of action required to prevent death in mice, after i.v. administration of U-46619 (2 mg/kg) at 0.2 mg/kg p.o.; conditions: po
Mus musculus [5] = assay: In vivo duration of action required to prevent death in mice, after iv administration of U-46619 (2 mg/kg) at 10 mg/kg po administration of compound

SMILES: O=C(O)CCc1ccccc1CC1C2CCC(O2)C1c1nc(C(=O)NCCCCc2ccc(F)cc2)co1 (stereo not given)
- logP [1]: 2.17
- IC50 (Homo sapiens [2]; read-out: I50): 11 nM
- IC50 (Homo sapiens [3]; read-out: I50): 4 nM
- Kd (Thromboxane A2 receptor): 3.9 nM
- T50 (Mus musculus [4]): 22.5 h

SMILES: O=C(O)CCc1ccccc1CC1C2CCC(O2)C1c1nc(C(=O)NCCCCc2ccc(Cl)cc2)co1 (stereo not given)
- logP [1]: 3.52
- Kd (Thromboxane A2 receptor): 0.2 nM
- T50 (Mus musculus [4]): 18.6 h

SMILES: CS(=O)(=O)c1ccc(CCCCNC(=O)c2coc(C3C4CCC(O4)C3Cc3ccccc3CCC(=O)O)n2)cc1 (stereo not given)
- logP [1]: 0.32
- IC50 (Homo sapiens [3]; read-out: I50): 26 nM

SMILES: O=C(O)CCc1ccccc1CC1C2CCC(O2)C1c1nc(C(=O)NCCCCCO)co1 (stereo not given)
- logP [1]: 1.07
- IC50 (Homo sapiens [2]; read-out: I50): 35 nM
- IC50 (Homo sapiens [3]; read-out: I50): 15 nM
- Kd (Thromboxane A2 receptor): 20 nM

SMILES: CCCCCCCNC(=O)c1coc(C2C3CCC(O3)C2Cc2ccccc2CCC(=O)O)n1 (stereo not given)
- logP [1]: 2.88
- Kd (Thromboxane A2 receptor): 0.2 nM
- T50 (Mus musculus [4]): 9.5 h
- T50 (Mus musculus [5]): 27.4 h

SMILES: O=C(O)COc1ccccc1CC1C2CCC(O2)C1c1nc(C(=O)NCCCCC2CCCCC2)co1 (stereo not given)
- IC50 (Homo sapiens [2]; read-out: I50): 8 nM
- IC50 (Homo sapiens [3]; read-out: I50): 7 nM
- Kd (Thromboxane A2 receptor): 3.2 nM

SMILES: O=C(NCCCCC1CCCCC1)c1coc(C2C3CCC(O3)C2Cc2ccccc2C(=O)O)n1 (stereo not given)
- IC50 (Homo sapiens [2]; read-out: I50): 171 nM
- IC50 (Homo sapiens [3]; read-out: I50): 52 nM

SMILES: NC(=O)CCc1ccccc1CC1C2CCC(O2)C1c1nc(C(=O)NCCCCC2CCCCC2)co1 (stereo not given)
- IC50 (Homo sapiens [3]; read-out: I50): 1070 nM

SMILES: CC(C)(C)CCCCNC(=O)c1coc(C2C3CCC(O3)C2Cc2ccccc2CCC(=O)O)n1 (stereo not given)
- logP [1]: 3.41
- IC50 (Homo sapiens [2]; read-out: I50): 35 nM
- IC50 (Homo sapiens [3]; read-out: I50): 8 nM
- Kd (Thromboxane A2 receptor): 0.6 nM
- T50 (Mus musculus [4]): 36.5 h

SMILES: CN(CCCCC1CCCCC1)C(=O)c1coc(C2C3CCC(O3)C2Cc2ccccc2CCC(=O)O)n1 (stereo not given)
- logP [1]: 3.89
- IC50 (Homo sapiens [3]; read-out: I50): 2 nM

SMILES: O=C(O)Cc1ccccc1CC1C2CCC(O2)C1c1nc(C(=O)NCCCCC2CCCCC2)co1 (stereo not given)
- IC50 (Homo sapiens [2]; read-out: I50): 97 nM
- IC50 (Homo sapiens [3]; read-out: I50): 14 nM
- Kd (Thromboxane A2 receptor): 19 nM

SMILES: NC(=O)c1coc(C2C3CCC(O3)C2Cc2ccccc2CCC(=O)O)n1 (stereo not given)
- logP [1]: -0.78
- IC50 (Homo sapiens [2]; read-out: I50): 258 nM
- IC50 (Homo sapiens [3]; read-out: I50): 44 nM

SMILES: O=C(O)CCc1ccccc1CC1C2CCC(O2)C1c1nc(C(=O)CCCCCC2CCCCC2)co1 (stereo not given)
- IC50 (Homo sapiens [2]; read-out: I50): 11 nM
- IC50 (Homo sapiens [3]; read-out: I50): 4 nM
- Kd (Thromboxane A2 receptor): 0.05 nM

SMILES: O=C(O)CCCc1ccccc1CC1C2CCC(O2)C1c1nc(C(=O)NCCCCC2CCCCC2)co1 (stereo not given)
- IC50 (Homo sapiens [3]; read-out: I50): 6 nM
- Kd (Thromboxane A2 receptor): 0.85 nM

SMILES: O=C(O)CCc1ccccc1CC1C2CCC(O2)C1c1nc(C(=O)NC2CCCCC2)co1 (stereo not given)
- logP [1]: 0.89
- Kd (Thromboxane A2 receptor): 4.5 nM
- T50 (Mus musculus [4]): 8.3 h

SMILES: O=C(O)CCc1ccccc1CC1C2CCC(O2)C1c1nc(C(=O)NCCCCC2CCCCC2)co1 (stereo not given)
- logP [1]: 3.93
- T50 (Mus musculus [4]): 22.5 h
- T50 (Mus musculus [5]): 49.6 h

SMILES: CC(C)(C)CCNC(=O)c1coc(C2C3CCC(O3)C2Cc2ccccc2CCC(=O)O)n1 (stereo not given)
- logP [1]: 1.23
- IC50 (Homo sapiens [2]; read-out: I50): 28 nM
- IC50 (Homo sapiens [3]; read-out: I50): 8 nM
- Kd (Thromboxane A2 receptor): 2.9 nM
- T50 (Mus musculus [4]): 13.5 h

SMILES: O=C(O)CCc1ccccc1CC1C2CCC(O2)C1c1nc(C(=O)NCCC2CCCCC2)co1 (stereo not given)
- logP [1]: 1.03
- IC50 (Homo sapiens [3]; read-out: I50): 2 nM
- Kd (Thromboxane A2 receptor): 0.7 nM
- T50 (Mus musculus [4]): 8.3 h

SMILES: CNC(=O)c1coc(C2C3CCC(O3)C2Cc2ccccc2CCC(=O)O)n1 (stereo not given)
- logP [1]: -0.11
- Kd (Thromboxane A2 receptor): 45 nM
- T50 (Mus musculus [4]): 7.5 h

SMILES: O=C(O)CCc1ccccc1CC1C2CCC(O2)C1c1nc(C(=O)NCCc2ccccc2)co1 (stereo not given)
- logP [1]: 0.98
- IC50 (Homo sapiens [2]; read-out: I50): 30 nM
- IC50 (Homo sapiens [3]; read-out: I50): 9 nM
- Kd (Thromboxane A2 receptor): 0.7 nM
- T50 (Mus musculus [4]): 4 h

SMILES: O=C(O)CCc1ccccc1CC1C2CCC(O2)C1c1nc(C(=S)NCCCCC2CCCCC2)co1 (stereo not given)
- IC50 (Homo sapiens [2]; read-out: I50): 9 nM
- IC50 (Homo sapiens [3]; read-out: I50): 2 nM
- Kd (Thromboxane A2 receptor): 10.6 nM

SMILES: C#CCCCCCNC(=O)c1coc(C2C3CCC(O3)C2Cc2ccccc2CCC(=O)O)n1 (stereo not given)
- logP [1]: 0.87
- IC50 (Homo sapiens [2]; read-out: I 50): 31 nM
- IC50 (Homo sapiens [3]; read-out: I 50): 14 nM
- Kd (Thromboxane A2 receptor): 4.7 nM
- T50 (Mus musculus [4]): 11.1 h

SMILES: CCCCCN(C)C(=O)c1coc(C2C3CCC(O3)C2Cc2ccccc2CCC(=O)O)n1 (stereo not given)
- logP [1]: 1
- IC50 (Homo sapiens [3]; read-out: I50): 9 nM
- Kd (Thromboxane A2 receptor): 11 nM
- T50 (Mus musculus [4]): 11.3 h

SMILES: CCCCCCCCCCNC(=O)c1coc(C2C3CCC(O3)C2Cc2ccccc2CCC(=O)O)n1 (stereo not given)
- logP [1]: 3.86
- Kd (Thromboxane A2 receptor): 5.8 nM
- T50 (Mus musculus [4]): 4.3 h

SMILES: CCCNC(=O)c1coc(C2C3CCC(O3)C2Cc2ccccc2CCC(=O)O)n1 (stereo not given)
- logP [1]: 0.4
- IC50 (Homo sapiens [2]; read-out: I50): 53 nM
- IC50 (Homo sapiens [3]; read-out: I50): 8 nM
- Kd (Thromboxane A2 receptor): 10 nM
- T50 (Mus musculus [4]): 2.3 h

SMILES: CCCCCNC(=O)c1coc(C2C3CCC(O3)C2Cc2ccccc2CCC(=O)O)n1 (stereo not given) [BMS-180291]
- logP [1]: 1.61
- IC50 (Homo sapiens [2]; read-out: I50): 21 nM
- Kd (Thromboxane A2 receptor): 4 nM
- T50 (Mus musculus [4]): 14.4 h
- T50 (Mus musculus [5]): 29.4 h
